ChEMBL document CHEMBL1130206, “Arylcarbamate derivatives of 1-piperidineethanol as potent ligands for 5-HT4 receptors” (J Med Chem, 1997)

Columns and labels:
[1] = target: T1, 5-hydroxytryptamine receptor 4 (Rattus norvegicus, UniProt Q62758); assay: Binding affinity (Ki+/-SEM) against 5-hydroxytryptamine 4 receptor from cheng Prusoff equation by using [3H]GR-113808 in rat striatum
Method in brief: (§1)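 Rat striatal membranes in 50 mM Hepes pH 7.4, 0.1–0.2 mg protein in 0.5 mL, with [3H]GR 113808. Seven drug concentrations, tested in triplicate. Nonspecific binding defined with 10 μM ML 10302. Bound ligand collected by filtration on PEI-soaked GF/B filters, washed with 50 mM Tris-HCl pH 8.4, counted by scintillation. IC50 fitted, Ki from Cheng–Prusoff, ±SEM.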

[2] = target: T1, 5-hydroxytryptamine receptor 4; assay: Binding affinity at 5-hydroxytryptamine 4 receptor in rat striatal membranes by [3H]GR-113808 displacement.; type: cell membranes, Striatum, Membrane; method in brief: as §1
Cavia porcellus [3] = species on record: Cavia porcellus; assay: Agonist activity was assessed as the concentration which gave a 50% increase in the response to electrical stimulation in the guinea pig ileum; type: functional
Method in brief: (§2)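 Guinea pig ileum myenteric plexus–longitudinal muscle strip, 0.5 g tension, transmural stimulation at 0.2 Hz and 1.5 ms. Phenoxybenzamine 10^-7 M present, voltage set to give 50% of supramaximal contraction. After two reproducible cumulative 5-HT curves, a cumulative agonist curve was run (60–120 s contact). EC50 = concentration giving 50% increase of the stimulated response, relative to maximum. Max effect expressed as % of 5-HT maximum, 95% confidence limits.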

Cavia porcellus [4] = species on record: Cavia porcellus; assay: Antagonist activity was calculated as the concentration which produced a 50% reduction in the submaximal of 5-HT induced contractions guinea pig ileum; type: functional
Cavia porcellus [5] = species on record: Cavia porcellus; assay: Agonist activity was assessed as the concentration which gave a 50% increase in the response to electrical stimulation in the guinea pig ileum and is expressed as percent of the maximum 5-HT response = 14%; type: functional; method in brief: as §2
[6] = target: T2, 5-hydroxytryptamine receptor 4 (Cavia porcellus, UniProt O70528); assay: concentration which gave a 50% increase in the response to electrical stimulation against 5-hydroxytryptamine 4 receptor in the guinea pig ileum. Activity expressed as percent of the maximum 5-HT response given in brackets.; type: functional, tissue-based; method in brief: as §2
[7] = target: T2, 5-hydroxytryptamine receptor 4; assay: The antagonist activity was calculated as the concentration which produced a 50% reduction against 5-hydroxytryptamine 4 receptor in guinea pig ileum.; type: functional, tissue-based
Cavia porcellus [8] = species on record: Cavia porcellus; assay: Agonist activity was assessed as the concentration which gave a 50% increase in the response to electrical stimulation in the guinea pig ileum; NA is not active; type: functional; method in brief: as §2
[9] = target: T2, 5-hydroxytryptamine receptor 4; assay: The antagonist activity was calculated as the concentration which produced a 50% reduction against 5-hydroxytryptamine 4 receptor in guinea pig ileum. 95% confidence limits are in brackets.; type: functional, tissue-based
[10] = target: T2, 5-hydroxytryptamine receptor 4; assay: concentration which gave a 50% increase in the response to electrical stimulation against 5-hydroxytryptamine 4 receptor in the guinea pig ileum.; type: functional, tissue-based; method in brief: as §2
Cavia porcellus [11] = species on record: Cavia porcellus; assay: Antagonist activity was calculated as the concentration which produced a 50% reduction in the submaximal of 5-HT induced contractions guinea pig ileum and is expressed as percent of the maximum 5-HT response = 70%; type: functional
Cavia porcellus [12] = species on record: Cavia porcellus; assay: Agonist activity was assessed as the concentration which gave a 50% increase in the response to electrical stimulation in the guinea pig ileum and is expressed as percent of the maximum 5-HT response = 78%; type: functional; method in brief: as §2
Cavia porcellus [13] = species on record: Cavia porcellus; assay: Antagonist activity was calculated as the concentration which produced a 50% reduction in the submaximal of 5-HT induced contractions guinea pig ileum and is expressed as percent of the maximum 5-HT response = 60%; type: functional

T1 sequence (Q62758 whole entry): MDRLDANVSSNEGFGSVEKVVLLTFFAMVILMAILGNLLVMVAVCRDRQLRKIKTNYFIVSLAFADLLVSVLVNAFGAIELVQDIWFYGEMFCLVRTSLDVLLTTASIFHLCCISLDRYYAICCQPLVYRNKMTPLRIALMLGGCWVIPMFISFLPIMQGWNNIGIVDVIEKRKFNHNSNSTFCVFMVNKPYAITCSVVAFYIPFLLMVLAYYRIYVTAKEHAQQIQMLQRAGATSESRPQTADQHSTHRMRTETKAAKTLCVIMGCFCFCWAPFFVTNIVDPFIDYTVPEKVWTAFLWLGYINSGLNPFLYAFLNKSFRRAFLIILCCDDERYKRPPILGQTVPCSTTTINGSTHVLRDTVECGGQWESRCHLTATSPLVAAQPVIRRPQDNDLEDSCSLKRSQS
T2 sequence (O70528 whole entry): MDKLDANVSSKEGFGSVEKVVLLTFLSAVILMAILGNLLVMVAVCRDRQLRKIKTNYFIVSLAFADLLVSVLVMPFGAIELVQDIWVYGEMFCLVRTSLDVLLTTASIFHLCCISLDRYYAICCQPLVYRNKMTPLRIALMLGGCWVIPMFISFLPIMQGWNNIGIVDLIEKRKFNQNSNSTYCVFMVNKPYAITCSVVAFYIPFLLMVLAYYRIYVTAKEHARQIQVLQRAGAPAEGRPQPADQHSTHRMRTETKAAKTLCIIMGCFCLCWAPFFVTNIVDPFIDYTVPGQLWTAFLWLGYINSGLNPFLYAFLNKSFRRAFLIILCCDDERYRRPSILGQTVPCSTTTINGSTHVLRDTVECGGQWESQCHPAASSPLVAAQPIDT

Row | Ki [1] | Ki [2] | IC50 (Cavia porcellus [4]) | Compound | also measured
1 | – | 8.9 nM | ~300 nM | COc1ccccc1NC(=O)OCCN1CCCCC1 | EC50 (Cavia porcellus [5]): ~100 nM
2 | 150 nM | – | – | CCN(CC)CCOC(=O)Nc1cc(Cl)c(N)cc1OC | EC50 [6]: 300 nM; IC50 [7]: 1000 nM
3 | 10.2 nM | – | – | COc1cc(N)c(Cl)cc1NC(=O)OCCN1CCCC(C)C1 (centres undefined) | –
4 | 14.5 nM | – | – | COc1cc(N)c(Cl)cc1NC(=O)OCCN1CCCCCC1 | IC50 [9]: 207 nM; EC50 [10]: 100 nM
5 | 125 nM | – | – | COc1cc(N)c(Cl)cc1NC(=O)OCCN1CCCC1 | EC50 [6]: 200 nM
6 | 2.4 nM | – | – | COc1cc(N)c(Cl)cc1NC(=O)OCCN1CC(C)CC(C)C1 (centres undefined) | IC50 [7]: 180 nM; EC50 [10]: > 1000 nM
7 | 25.1 nM | – | – | COc1cc(N)c(Cl)cc1NC(=O)OCCN1CCC(C)CC1 | EC50 [6]: 60 nM; IC50 [7]: 200 nM
8 | 39 nM | – | – | COc1cc(N)c(Cl)cc1NC(=O)OCCN1CCCCC1 | EC50 [10]: > 1000 nM
9 | > 1000 nM | – | – | Nc1ccccc1NC(=O)OCCN1CCCCC1 | –
10 | – | > 1000 nM | – | O=C(Nc1ccccc1Cl)OCCN1CCCCC1 | –
11 | – | 4.2 nM | 30 nM | COc1ccc(Cl)cc1NC(=O)OCCN1CCCCC1 | EC50 (Cavia porcellus [5]): ~1000 nM
12 | > 1000 nM | – | – | COc1cc(N)c(Cl)cc1NC(=O)CCCN1CCCCC1 | –
13 | – | 81 nM | – | COc1ccccc1NC(=O)OCCCN1CCCCC1 | –
14 | – | 2.6 nM | – | COc1ccccc1NC(=O)OCCN1C[C@H](C)C[C@H](C)C1 | IC50 (Cavia porcellus [13]): 160 nM; EC50 (Cavia porcellus [3]): > 1000 nM
15 | – | 2.6 nM | 62 nM | CCOc1ccccc1NC(=O)OCCN1CCCCC1 | EC50 (Cavia porcellus [3]): > 1000 nM

The next lines start with the compound.

Row | Compound | Ki [1] | Ki [2] | IC50 (Cavia porcellus [4]) | also measured
16 | Nc1cccc(NC(=O)OCCN2CCCCC2)c1 | > 1000 nM | – | – | –
17 | O=C(Nc1ccccc1)OCCN1CCCCC1 | – | 31.7 nM | ~1000 nM | EC50 (Cavia porcellus [3]): > 1000 nM
18 | COc1cccc(NC(=O)OCCN2CCCCC2)c1 | – | 469 nM | – | –
19 | COc1ccccc1NC(=O)CCCN1CCCCC1 | – | > 1000 nM | – | –
20 | COc1cc(N)c(Cl)cc1C(=O)OCCN1C[C@H](C)C[C@H](C)C1 | – | 0.26 nM | 11 nM | EC50 (Cavia porcellus [8]): Not Active
21 | Cn1cc(C(=O)OCC2CCN(CCNS(C)(=O)=O)CC2)c2ccccc21 | – | – | 13 nM | EC50 (Cavia porcellus [8]): Not Active
22 | CCOc1ccccc1NC(=O)OCCN1C[C@H](C)C[C@H](C)C1 | – | 1.05 nM | – | IC50 (Cavia porcellus [11]): 30 nM; EC50 (Cavia porcellus [3]): > 1000 nM
23 | CCN(CC)CCOC(=O)c1cc(Cl)c(N)cc1OC | – | – | 77 nM | EC50 (Cavia porcellus [8]): Not Active
24 | COc1cc(N)c(Cl)cc1C(=O)OCCN1CCCCC1 | – | – | – | EC50 (Cavia porcellus [12]): 4 nM
25 | COc1ccc(NC(=O)OCCN2CCCCC2)cc1 | – | > 1000 nM | – | –
26 | Nc1ccc(NC(=O)OCCN2CCCCC2)cc1 | > 1000 nM | – | – | –
27 | O=C(Nc1ccc(Cl)cc1)OCCN1CCCCC1 | – | 728 nM | – | –
28 | O=C(Nc1cccc(Cl)c1)OCCN1CCCCC1 | – | 60.8 nM | > 1000 nM | EC50 (Cavia porcellus [3]): > 1000 nM
29 | CCOc1ccccc1NC(=O)OCCN1CC(C)C[C@@H](C)C1 (single isomer, unassigned) | – | 1.16 nM | 100 nM | EC50 (Cavia porcellus [3]): > 1000 nM
